Bioassay records as filed in PubChem BioAssay.
A selection: hits, their analogues and other compounds. The true share with any hit is near 1.6%.
FLuc inhib CS – Photinus pyralis luciferase inhibition counter-screen | P08659 | ATPLite firefly luciferase biochemical luminescence, 10 min | inhibition, % at 10 µM | hit rate 1.5% among 200,000 | AID 1006;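 active = inhibition above about 50% when tested at 10 µM, limit read from the data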
Target sequence (P08659 whole entry, looked up): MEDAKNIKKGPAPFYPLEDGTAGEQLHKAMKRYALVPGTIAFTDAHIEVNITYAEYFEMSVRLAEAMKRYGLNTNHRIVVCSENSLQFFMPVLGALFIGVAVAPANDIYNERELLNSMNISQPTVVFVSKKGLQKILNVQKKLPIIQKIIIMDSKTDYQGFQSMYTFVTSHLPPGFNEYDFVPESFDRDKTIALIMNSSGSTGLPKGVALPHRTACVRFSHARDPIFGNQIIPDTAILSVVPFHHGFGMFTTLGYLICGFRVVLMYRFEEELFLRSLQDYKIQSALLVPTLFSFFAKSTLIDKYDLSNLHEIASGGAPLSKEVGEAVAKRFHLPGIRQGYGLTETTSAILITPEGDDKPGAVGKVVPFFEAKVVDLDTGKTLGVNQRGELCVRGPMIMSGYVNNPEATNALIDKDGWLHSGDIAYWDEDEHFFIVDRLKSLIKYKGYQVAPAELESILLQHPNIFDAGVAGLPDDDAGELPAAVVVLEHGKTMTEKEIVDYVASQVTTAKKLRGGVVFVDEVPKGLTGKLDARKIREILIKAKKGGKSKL
C8 TRAIL sens – caspase-8 TRAIL sensitization; NB7+C8 cells + TRAIL, ATPlite viability luminescence; hit rate 1% among 360,000; inhibition (viability loss, TRAIL sensitization), % at 10 µM; AID 624354;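 active = compounds causing at least 50% loss of cell viability in the single-dose screen, relative to plate controls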
FLuc stim CS – firefly luciferase counter-screen for stimulation assays | 200,000 tested, under 10 active | AID 1027 | ATPlite luciferase biochemical, luminescence, 10 min; 0 = ATP-free wells, 1 = DMSO control | activation factor at 10 µM;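 active = luciferase activation factor, scaled between plate controls, of at least 2 with compound at 10 µM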
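test system = cell-free luciferase reagent | medium = PBS as buffer for the ATP substrate | dosing = test compounds dosed from 2 mM stocks in 100% DMSO | incubation = 10 min at ambient temperature | detection = luminescence measurement of luciferase light output | benchmarks = low control with PBS replacing ATP, high control enzyme plus ATP without compound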
PPC-1+TRAIL kill – kills PPC-1 cancer cells in the presence of TRAIL; PPC-1 cells + TRAIL, ATPLite viability luminescence; cell killing (% activity), % at 4 µM or 5 µM; hit rate 0.41% among 220,000; AID 1443;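 active = cell killing above 50% in the first pass at 4 µM, then a duplicate retest at 5 µM averaging 50% or more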
A number is an active result.

Cn1ncc(Cl)c1C(=O)Nc1nc2ccc(Cl)cc2s1 was read as FLuc inhib CS 60.3, C8 TRAIL sens inactive, FLuc stim CS inactive and PPC-1+TRAIL kill inactive.
Cn1c(=NC(=O)c2cccc([N+](=O)[O-])c2)sc2ccccc21 was read as FLuc inhib CS inactive, C8 TRAIL sens 56.6, FLuc stim CS inactive and PPC-1+TRAIL kill inactive.
O=C(Nc1ccccc1)c1cc(C2CCCN(C(=O)C3CC3)C2)on1 (configuration not stated) was read as C8 TRAIL sens 51.2.
Screening Cc1cc(/C=C2/C(=N)N3C(=NC2=O)SN=C3S(C)(=O)=O)c(C)n1-c1ccc(F)cc1 returned FLuc inhib CS 69.5, C8 TRAIL sens inactive, FLuc stim CS inactive and PPC-1+TRAIL kill inactive.
For CCN=C1NN=C(c2cc(C)n(CCc3ccccc3)c2C)CS1 the results were FLuc inhib CS inactive, C8 TRAIL sens inactive, FLuc stim CS inactive and PPC-1+TRAIL kill inactive.
Screening NC1=NC[C@H](Cc2ccc(O)cc2)N1CCc1cc(C(F)(F)F)cc(C(F)(F)F)c1 returned C8 TRAIL sens inactive and PPC-1+TRAIL kill inactive.
Screening CC(C(=O)O)c1ccc(N2Cc3ccccc3C2=O)cc1 (configuration not stated) returned FLuc inhib CS 62, C8 TRAIL sens inactive, FLuc stim CS inactive and PPC-1+TRAIL kill inactive.
Screening CCN(CCc1ccccc1)c1ccc2c(c1)C1CC2CCN1Cc1ccccc1 (configuration not stated) returned C8 TRAIL sens inactive.
`COc1ccc(/C(N)=N/OC(=O)c2ccc(OC)c([N+](=O)[O-])c2)cc1OC` gave FLuc inhib CS inactive, C8 TRAIL sens 64, FLuc stim CS inactive and PPC-1+TRAIL kill inactive.
CCN(CC)S(=O)(=O)c1ccc(NC(=O)C2c3ccccc3Oc3ccccc32)cc1 was read as FLuc inhib CS inactive, C8 TRAIL sens inactive, FLuc stim CS inactive and PPC-1+TRAIL kill inactive.
CC(C)C(N)c1csc(Nc2ccc(C(=O)c3ccccc3)cc2)n1 (configuration not stated) was read as C8 TRAIL sens inactive.
`CC1(c2nnnn2-c2ccc3c(c2)OCCO3)CCC(=O)N1CC1CCCCC1` (configuration not stated) gave C8 TRAIL sens inactive.
For Cc1noc(C)c1C(=O)Nc1nc2ccc(S(C)(=O)=O)cc2s1 the results were C8 TRAIL sens 54.2.
For O=S(=O)(Nc1nc2ccccc2nc1Nc1ccc2c(c1)OCO2)c1ccc(F)cc1 the results were FLuc inhib CS inactive, C8 TRAIL sens inactive, FLuc stim CS inactive and PPC-1+TRAIL kill inactive.
Cc1ccc(Nc2nc3ccccc3s2)c(C)c1 was read as FLuc inhib CS 65.6, C8 TRAIL sens 55.1, FLuc stim CS inactive and PPC-1+TRAIL kill inactive.
O=c1cc(-c2ccc(O)cc2)oc2ccc3ccccc3c12 was read as C8 TRAIL sens 90.
Screening O=C(COc1ccc(Cl)cc1)Nc1ncc([N+](=O)[O-])s1 returned FLuc inhib CS 59, C8 TRAIL sens inactive, FLuc stim CS inactive and PPC-1+TRAIL kill inactive.
Screening O=C(Cn1c2ccccc2c(=O)c2ccccc21)N/N=C/c1cc([N+](=O)[O-])ccc1N1CCCCCC1 returned FLuc inhib CS inactive, C8 TRAIL sens 59.6, FLuc stim CS inactive and PPC-1+TRAIL kill inactive.
CCN=C1NN=C(c2cc(C)n(Cc3ccco3)c2C)CS1 was read as FLuc inhib CS 91, C8 TRAIL sens inactive, FLuc stim CS inactive and PPC-1+TRAIL kill inactive.
O=C(COC(=O)Cc1ccc(Br)cc1)NC1CCCCCC1 was read as FLuc inhib CS inactive, C8 TRAIL sens inactive, FLuc stim CS inactive and PPC-1+TRAIL kill inactive.
`O=C(O)CN1CCc2ccccc2C1` gave FLuc inhib CS inactive, C8 TRAIL sens inactive, FLuc stim CS inactive and PPC-1+TRAIL kill inactive.
CCCn1c(SCC(=O)NC2CCCC2)nc2c1c(=O)n(C)c(=O)n2C was read as C8 TRAIL sens inactive.
O=C(Oc1ccc2ccccc2c1Cl)N1CCCC1 was read as FLuc inhib CS inactive, C8 TRAIL sens inactive, FLuc stim CS inactive and PPC-1+TRAIL kill inactive.
O=C(O)c1ccc(CNCc2ccc(F)cc2)cc1 was read as FLuc inhib CS inactive, C8 TRAIL sens inactive, FLuc stim CS inactive and PPC-1+TRAIL kill inactive.
For Cc1ccc(-c2cc(C(=O)NCc3ccccn3)c3ccccc3n2)cc1C the results were FLuc inhib CS 52.2, C8 TRAIL sens inactive, FLuc stim CS inactive and PPC-1+TRAIL kill inactive.
Screening Cc1cc(F)ccc1C(O)c1ncc(-c2ccc3ccccc3c2)[nH]1 (configuration not stated) returned C8 TRAIL sens inactive.
`CC(C)C[C@H](NC(=O)c1nc[nH]c1C(=O)N[C@@H](CC(C)C)C(=O)OC(C)(C)C)C(=O)OC(C)(C)C` gave C8 TRAIL sens 54.7 and PPC-1+TRAIL kill inactive.
COCCn1c(C)cc(C(=O)Cn2nc(C(=O)O)c3ccccc3c2=O)c1C was read as FLuc inhib CS 91.2, C8 TRAIL sens 64.0, FLuc stim CS inactive and PPC-1+TRAIL kill inactive.
For N#Cc1c(/N=C/c2cc3ccccc3s2)sc2c1CCC2 the results were FLuc inhib CS inactive, C8 TRAIL sens inactive, FLuc stim CS inactive and PPC-1+TRAIL kill inactive.
`CCOC(=O)c1cnc2c(-c3ccccc3)c(C)nn2c1N` gave FLuc inhib CS inactive, C8 TRAIL sens inactive, FLuc stim CS inactive and PPC-1+TRAIL kill inactive.
`Cc1nc(-c2ccc(C(=O)Nc3cccc(F)c3)cc2)cs1` gave C8 TRAIL sens 77.3.
For COc1ccccc1NC1=C(N2CCCCC2)C(=O)c2ccccc2C1=O the results were FLuc inhib CS inactive, C8 TRAIL sens inactive, FLuc stim CS inactive and PPC-1+TRAIL kill 71.7.
For Cc1ccc(C)c(N=Nc2nc3ccccc3n2C)c1 the results were FLuc inhib CS 75.1, C8 TRAIL sens inactive, FLuc stim CS inactive and PPC-1+TRAIL kill inactive.
For Cc1cc2nc(C(C)(C)C)c(Cc3ccccc3)n2c(C)c1Br the results were C8 TRAIL sens inactive.
Cc1cc(N/N=C/c2ccc(F)cc2)nc(-n2nc(C)cc2C)n1 was read as C8 TRAIL sens inactive and PPC-1+TRAIL kill inactive.
Cc1ccccc1S(=O)(=O)N1C[C@H]2[C@H]3C(=O)N(c4ccccc4)C(=O)[C@H]3CC(=O)[C@H]2[C@@H]1c1ccc(Cl)cc1 was read as C8 TRAIL sens inactive.
`COc1ccc(/C=N/Nc2cc(OC)ncn2)cc1` gave FLuc inhib CS 82.7, C8 TRAIL sens 60.8, FLuc stim CS inactive and PPC-1+TRAIL kill inactive.
O=C(Nc1ccc2c(c1)OCCO2)c1ccc(Cl)cc1Cl was read as C8 TRAIL sens 72.2.
CCOc1ccc(C(=O)N/N=C/c2cccc3cccnc23)cc1 was read as FLuc inhib CS inactive, C8 TRAIL sens inactive, FLuc stim CS inactive and PPC-1+TRAIL kill inactive.
O=C(Nc1cccc(O)c1)c1noc2c1CCc1ccccc1-2 was read as FLuc inhib CS 87.2, C8 TRAIL sens 71.3, FLuc stim CS inactive and PPC-1+TRAIL kill inactive.
Screening COc1ccc(/C=N/Nc2cc(N(C)C)nc(N(C)C)n2)cc1 returned FLuc inhib CS inactive, C8 TRAIL sens inactive, FLuc stim CS inactive and PPC-1+TRAIL kill inactive.
Screening O=C1c2ccccc2C(=O)c2c(Nc3ccc(CCO)cc3)ccc(O)c21 returned C8 TRAIL sens inactive and PPC-1+TRAIL kill inactive.
For COc1ccc(N=Nc2n(C)c3ccccc3[n+]2C)cc1 the results were PPC-1+TRAIL kill 92.2.
For CC(=O)N/N=c1\sc2ccccc2n1C the results were FLuc inhib CS inactive, C8 TRAIL sens inactive, FLuc stim CS inactive and PPC-1+TRAIL kill inactive.
`CCCc1ccc(-c2cc(C(=O)Nc3ccc([N+](=O)[O-])cn3)c3ccccc3n2)cc1` gave FLuc inhib CS 58.1, C8 TRAIL sens 51.1, FLuc stim CS inactive and PPC-1+TRAIL kill inactive.
`CC(C)(C)c1cc(CNC(=O)C2CCC(=O)N(Cc3ccccc3F)C2)[nH]n1` (configuration not stated) gave C8 TRAIL sens inactive.
For COc1cccc(/C=N/Nc2nc(Nc3ccccc3)nc(-n3nc(C)cc3C)n2)c1O the results were FLuc inhib CS inactive, C8 TRAIL sens 60.6, FLuc stim CS inactive and PPC-1+TRAIL kill inactive.
